One data set addresses Cholinesterase (Homo sapiens, UniProt P06276). Briefly: Inhibition of human BChE using butyrylthiocholineiodide as substrate measured for 5 mins by Ellman's method. The method in brief: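 Human BChE at about 1 nM was preincubated for 5 min at 20 °C with compound and Ellman's reagent in 0.1 M phosphate buffer, pH 8.0, with 1% final DMSO. The reaction was started with butyrylthiocholine iodide and A412 read for 1 min from initial rates. Activity was corrected by an enzyme-free buffer blank. IC50 was fitted from at least seven concentrations.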

In the next data set the target is Acetylcholinesterase (Homo sapiens, UniProt P22303). The data set can be described thus: Inhibition of human AChE using acetylthiocholine iodide as substrate measured for 5 mins by Ellman's method. Summed up:
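Human AChE at about 50 pM was preincubated for 5 min at 20 °C with compound (DMSO stock) and Ellman's reagent in 0.1 M phosphate buffer, pH 8.0, with 1% final DMSO. Acetylthiocholine iodide was then added and A412 followed for 1 min. Residual activity = (vi − b)/(vo − b), with b a blank lacking enzyme. IC50 used at least seven concentrations.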

Data set [1] in a line: Neurotoxicity in mouse assessed as effect in locomotor activity at 30 mg/kg, ip measured up to 60 mins by rotarod test. In kind it is toxicity, organism-based. The following applies: in vivo, 1 h. Summed up:
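Mice trained 3 consecutive days on rotarod (2 cm rod, 18 rpm); 24 h later dosed i.p. with 30 mg/kg in 1% Tween 80 or vehicle, tested after 60 min at 6, 18 and 24 rpm. Motor impairment defined as failure to stay on for 60 s; expressed as mean time on rod.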
Background: Falling from the rotarod earlier than controls is read as motor impairment.

In data set [2] the test system is Mus musculus. The data set can be described thus: Cognitive enhancing effect in intraperitoneally dosed C57BL/6J mouse model of scopolamine-induced memory impairment assessed as enhancement of long-term memory retrieval by measuring latency time to find former escape box location in acquisition phase measured on day 12 by Barnes maze test. In kind it is functional, organism-based. The method in brief: (§1)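 C57BL/6J mice, Barnes maze: scopolamine 1 mg/kg s.c. 30 min before first daily trial; compound in 1% Tween 80 i.p. 60 min before, daily during 4-day acquisition (four trials/day, 15-min intervals). Drug-off probe day 5 (short-term) and day 12 (long-term): escape box removed, 90 s exploration, latency to former box location and primary errors recorded. n = 7–9; one-way ANOVA, Dunnett's.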

Data set [3] relates to Mus musculus. The data set can be described thus: Cognitive enhancing effect in intraperitoneally dosed C57BL/6J mouse model of scopolamine-induced memory impairment assessed as enhancement of short-term memory retrieval by measuring latency time to find former escape box location in acquisition phase measured on day 5 by Barnes maze test. In kind it is functional, organism-based. Summed up:
as §1

Data set [4] deals with Mus musculus. The data set can be described thus: Cognitive enhancing effect in intraperitoneally dosed C57BL/6J mouse model of scopolamine-induced memory impairment assessed as enhancement of learning abilities and working memory by measuring escape latency time to reach target in acquisition phase measured on day 5 by Barnes maze test. The format is functional, organism-based. The method in brief:
as §1

The test system of data set [5] is Mus musculus. Briefly: Cognitive enhancing effect in C57BL/6J mouse model of scopolamine-induced memory impairment model assessed as escape latency time at 10 to 30 mg/kg, ip administered for 7 days and 60 mins before trail by Morris water maze test relative to control. In kind it is functional, organism-based. Conditions: dose 10-30 mg/kg, time 7.0 day.
The test system of data set [6] is Mus musculus. Briefly: Anti-amnesic activity in CD-1 mouse model of scopolamine-induced memory impairment assessed as step-through latency time to enter dark compartment in retention trail on day 2 at 10 to 30 mg/kg, ip administered 60 mins before trail by passive avoidance test. In kind it is functional, organism-based. The following applies: dose 10-30 mg/kg. Summed up:
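CD-1 mice, passive avoidance: scopolamine 1 mg/kg s.c. in 0.9% saline 30 min before trial; test article suspended in 1% Tween 80, i.p. 60 min before trial (controls 1% Tween 80 i.p.). Acquisition trial: 30 s in lit compartment, gate opened, step-through latency to dark chamber recorded; retention trial 24 h later. n = 8–9.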

As a reminder, the IC50 is the point on the concentration scale where inhibition reaches its midpoint. Read a low IC50 as greater potency in that assay.

Active and inactive are the calls of the source.

Sequence of Acetylcholinesterase (P22303 whole entry): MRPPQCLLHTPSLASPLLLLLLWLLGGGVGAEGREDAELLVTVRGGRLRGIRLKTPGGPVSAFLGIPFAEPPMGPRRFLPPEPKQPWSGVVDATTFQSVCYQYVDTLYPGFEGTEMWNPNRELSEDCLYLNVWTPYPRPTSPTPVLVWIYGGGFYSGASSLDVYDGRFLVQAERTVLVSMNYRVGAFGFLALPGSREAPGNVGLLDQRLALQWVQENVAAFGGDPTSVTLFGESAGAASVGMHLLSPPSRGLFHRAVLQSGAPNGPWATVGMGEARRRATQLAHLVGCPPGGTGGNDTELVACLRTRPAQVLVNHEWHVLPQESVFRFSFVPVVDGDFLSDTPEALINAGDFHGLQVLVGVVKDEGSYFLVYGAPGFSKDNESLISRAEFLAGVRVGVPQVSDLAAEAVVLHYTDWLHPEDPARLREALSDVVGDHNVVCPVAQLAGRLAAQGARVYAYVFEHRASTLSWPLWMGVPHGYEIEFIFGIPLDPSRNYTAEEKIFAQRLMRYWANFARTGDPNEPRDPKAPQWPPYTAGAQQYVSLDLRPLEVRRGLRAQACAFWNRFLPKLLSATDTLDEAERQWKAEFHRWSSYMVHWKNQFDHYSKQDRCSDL
Sequence of Cholinesterase (P06276 whole entry): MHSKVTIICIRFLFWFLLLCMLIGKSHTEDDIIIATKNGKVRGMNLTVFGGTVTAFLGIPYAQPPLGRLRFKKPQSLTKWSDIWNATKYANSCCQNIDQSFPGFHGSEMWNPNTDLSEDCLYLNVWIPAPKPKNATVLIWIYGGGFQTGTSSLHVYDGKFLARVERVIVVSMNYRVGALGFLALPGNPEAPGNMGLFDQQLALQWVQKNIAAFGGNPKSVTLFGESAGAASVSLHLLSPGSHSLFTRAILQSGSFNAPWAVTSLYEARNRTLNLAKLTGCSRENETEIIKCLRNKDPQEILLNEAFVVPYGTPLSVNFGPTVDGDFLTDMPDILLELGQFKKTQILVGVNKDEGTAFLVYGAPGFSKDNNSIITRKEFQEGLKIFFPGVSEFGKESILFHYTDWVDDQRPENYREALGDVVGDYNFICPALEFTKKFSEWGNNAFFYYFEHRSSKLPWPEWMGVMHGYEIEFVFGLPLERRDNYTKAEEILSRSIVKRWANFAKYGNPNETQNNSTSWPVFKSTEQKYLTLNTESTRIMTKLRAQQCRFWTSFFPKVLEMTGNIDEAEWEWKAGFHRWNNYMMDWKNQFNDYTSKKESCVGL

In turn, `CCCCN[C@@H](Cc1c[nH]c2ccccc12)C(=O)NCCC1CCCN(Cc2ccc(OC)cc2)CC1` (mixture of isomers) returned an IC50 at Cholinesterase of 100 nM. This lies in the sub-micromolar range.

Turning to `CCCCN[C@@H](Cc1c[nH]c2ccccc12)C(=O)NCCC1CCCN(Cc2ccccc2)CC1` (mixture of isomers), the 50% inhibitory concentration (IC50) against Acetylcholinesterase is 16000 nM; at Cholinesterase, 2.8 nM.

On Cholinesterase, `CCCCN[C@@H](Cc1c[nH]c2ccccc12)C(=O)NCCC1CCN(c2ccccc2)CC1` yielded an IC50 of 5.6 nM.

With `CCCCN[C@@H](Cc1c[nH]c2ccccc12)C(=O)NCCC1CCN(CCc2ccccc2)CC1`, the concentration for half-maximal inhibition (IC50) against Cholinesterase is 3.8 nM.

Turning to `CCCCN[C@@H](Cc1ccccc1)C(=O)NCCC1CCCCCC1`, the concentration for half-maximal inhibition (IC50) against Cholinesterase is 609 nM.

In the case of `CCCCN[C@@H](Cc1c[nH]c2ccccc12)C(=O)NCCC1CCCC(c2ccccc2)C1` (mixture of isomers), the IC50 on Cholinesterase worked out at 6.6 nM. Compared with the last compound, the IC50 is about 92-fold lower.

Consider `CCCCN[C@@H](Cc1c[nH]c2ccccc12)C(=O)N1CCCC1c1ccccc1` (stereo partly drawn), for which the IC50 on Cholinesterase is 990 nM.

Consider `CCCCN(CCCC)[C@@H](Cc1c[nH]c2ccccc12)C(=O)N1CCC(Cc2ccccc2)CC1`, for which, on Cholinesterase, the IC50 amounted to 76 nM. This IC50 lies about 13-fold lower than the previous one.

In the case of `CCCCN[C@@H](Cc1c[nH]c2ccccc12)C(=O)NCCC1CCN(Cc2ccccc2)CC1`, the values for the half-maximal inhibitory concentration (IC50) against Acetylcholinesterase and at Cholinesterase were 25400 nM and 2 nM, respectively.

In the case of `CCCCN[C@@H](Cc1c[nH]c2ccccc12)C(=O)NCCC1CCN(CC2CCN(C)CC2)CC1`, the values for the concentration for half-maximal inhibition (IC50) against Acetylcholinesterase and at Cholinesterase were 29700 nM and 6600 nM, respectively.

Regarding `CCCCN[C@@H](Cc1c[nH]c2ccccc12)C(=O)NCCC1CCCCCC1`, in data set [1], the Activity result is given as “Non-Toxic”. Also, in the data set with Mus musculus [2], the result was Active. Further, the outcome in the data set with Mus musculus [3], with Mus musculus [4], in the data set on Mus musculus [5] and with Mus musculus [6] was inactive. At Cholinesterase, this compound returned a 50% inhibitory concentration (IC50) of 22 nM.

For the compound `CCCCN[C@@H](Cc1c[nH]c2ccccc12)C(=O)NCCC1CCCN(Cc2ccccc2)C1` (mixture of isomers), on Cholinesterase, half-maximal inhibition (IC50) required 9 nM.

`CCCCN[C@@H](CC(C)C)C(=O)NCCC1CCCCCC1` gave an IC50 against Cholinesterase of 36300 nM.

`CCCCN[C@@H](Cc1c[nH]c2ccccc12)C(=O)NCCC1CCCN(Cc2c(F)c(F)cc(F)c2F)CC1` (mixture of isomers) displayed an IC50 on Cholinesterase of 5.9 nM.

(Values after ChEMBL document CHEMBL4706571, “Structure-activity relationship study of tryptophan-based butyrylcholinesterase inhibitors” (Eur J Med Chem, 2020).)
